According to ChEMBL document CHEMBL4229571, “Development of 13H-benzo[f]chromeno[4,3-b][1,7]naphthyridines and their salts as potent cytotoxic agents and topoisomerase I/IIα inhibitors” (2018):
Values joined by “and” are separate entries in the source; they are usually repeats but may differ in a detail not shown here. Equal entries are not always repeated.

Tests used:
[1] = tested on: HCT-15; test: Cytotoxicity against human HCT15 cells assessed as growth inhibition after 72 hrs by SRB assay; assay type: functional
How it was run: (§1)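 SRB assay per NCI protocol: 2 × 10^3 cells/well seeded, compounds in DMSO/media added next day (day 0) in quadruplicate at 1 nM–10 μM final, DMSO <0.1%. After 72 h, TCA fixation overnight at 4°C, 0.4% SRB 1 h, dye dissolved in 10 mM Tris, A690 read; day 0 absorbance subtracted. GI50 = concentration giving 50% drop in net growth, mean of three experiments.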

[2] = tested on: NCI-H23; test: Cytotoxicity against human NCI-H23 cells assessed as growth inhibition after 72 hrs by SRB assay; assay type: functional; how it was run: as §1
[3] = tested on: MDA-MB-231; test: Cytotoxicity against human MDA-MB-231 cells assessed as growth inhibition after 72 hrs by SRB assay; assay type: functional; how it was run: as §1
[4] = tested on: NUGC-3; test: Cytotoxicity against human NUGC3 cells assessed as growth inhibition after 72 hrs by SRB assay; assay type: functional; how it was run: as §1
[5] = tested on: PC-3; test: Cytotoxicity against human PC3 cells assessed as growth inhibition after 72 hrs by SRB assay; assay type: functional; how it was run: as §1
[6] = tested on: ACHN; test: Cytotoxicity against human ACHN cells assessed as growth inhibition after 72 hrs by SRB assay; assay type: functional; how it was run: as §1
[7] = target: DNA topoisomerase 2-alpha (Homo sapiens) (UniProt P11388); test: Inhibition of recombinant human DNA topoisomerase 2-alpha at 100 uM using supercoiled pBR322 DNA as substrate after 30 mins by densitometric analysis relative to control
How it was run: (§2)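 200 ng supercoiled pBR322 with 4 units human topo IIα, 30 min at 30 °C, in 10 mM Tris–HCl pH 7.9, 50 mM NaCl, 5 mM MgCl2, 1 mM EDTA, 1 mM ATP, 15 μg/mL BSA. Stopped with EDTA, run on 1% agarose/TAE at 60 V for 1 h, bands quantified by densitometry. Etoposide as positive control. Screening at 100 μM; above 30% inhibition, retested at 20 μM.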

[8] = target: T1, DNA topoisomerase 1 (Homo sapiens) (UniProt P11387); test: Inhibition of recombinant human DNA topoisomerase 1 at 20 uM using supercoiled pBR322 DNA as substrate after 30 mins by densitometric analysis relative to control
T1 sequence (whole entry): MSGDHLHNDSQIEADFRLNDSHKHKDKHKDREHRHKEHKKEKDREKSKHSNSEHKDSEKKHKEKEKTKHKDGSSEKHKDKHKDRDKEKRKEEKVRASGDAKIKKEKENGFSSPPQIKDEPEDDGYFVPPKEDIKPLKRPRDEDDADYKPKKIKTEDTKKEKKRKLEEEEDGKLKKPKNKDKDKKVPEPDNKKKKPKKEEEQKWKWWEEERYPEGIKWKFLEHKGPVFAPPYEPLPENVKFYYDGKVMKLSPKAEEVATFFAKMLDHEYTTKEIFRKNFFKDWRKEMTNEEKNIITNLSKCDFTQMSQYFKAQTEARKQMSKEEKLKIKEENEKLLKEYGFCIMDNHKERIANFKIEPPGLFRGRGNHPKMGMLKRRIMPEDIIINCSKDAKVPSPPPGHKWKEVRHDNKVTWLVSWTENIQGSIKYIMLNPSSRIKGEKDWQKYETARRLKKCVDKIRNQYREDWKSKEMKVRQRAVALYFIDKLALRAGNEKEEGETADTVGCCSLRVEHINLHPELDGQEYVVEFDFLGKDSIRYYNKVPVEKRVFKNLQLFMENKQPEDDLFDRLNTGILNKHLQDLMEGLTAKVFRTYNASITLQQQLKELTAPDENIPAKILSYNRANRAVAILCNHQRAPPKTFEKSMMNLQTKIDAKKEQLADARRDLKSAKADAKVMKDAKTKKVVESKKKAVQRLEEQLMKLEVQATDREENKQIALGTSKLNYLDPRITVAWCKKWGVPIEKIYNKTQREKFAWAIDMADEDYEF
How it was run: (§3)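 Relaxation of 100 ng supercoiled pBR322 by 1 unit recombinant human topo I, 37 °C for 30 min, in 10 mM Tris-HCl pH 7.9, 150 mM NaCl, 0.1% BSA, 1 mM spermidine, 5% glycerol. Stopped with sarcosyl solution, run on 1% agarose/TAE at 15 V for 7 h, ethidium bromide stained, bands quantified by densitometry. Camptothecin as positive control. Compounds first screened at 100 μM; those over 30% inhibition retested at 20 μM.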

[9] = target: T1, DNA topoisomerase 1 (Homo sapiens); test: Potency index, ratio of test compound activity to camptothecin activity for recombinant human DNA topoisomerase 1 at 100 uM
[10] = target: DNA topoisomerase 2-alpha (Homo sapiens) (UniProt P11388); test: Inhibition of recombinant human DNA topoisomerase 2-alpha at 20 uM using supercoiled pBR322 DNA as substrate after 30 mins by densitometric analysis relative to control; how it was run: as §2
[11] = target: DNA topoisomerase 2-alpha (Homo sapiens) (UniProt P11388); test: Potency index, ratio of test compound activity to etoposide activity for recombinant human DNA topoisomerase 2-alpha at 20 uM
[12] = target: T1, DNA topoisomerase 1 (Homo sapiens); test: Inhibition of recombinant human DNA topoisomerase 1 at 100 uM using supercoiled pBR322 DNA as substrate after 30 mins by densitometric analysis relative to control; how it was run: as §3

DNA topoisomerase 2-alpha (Homo sapiens), sequence (P11388 whole entry): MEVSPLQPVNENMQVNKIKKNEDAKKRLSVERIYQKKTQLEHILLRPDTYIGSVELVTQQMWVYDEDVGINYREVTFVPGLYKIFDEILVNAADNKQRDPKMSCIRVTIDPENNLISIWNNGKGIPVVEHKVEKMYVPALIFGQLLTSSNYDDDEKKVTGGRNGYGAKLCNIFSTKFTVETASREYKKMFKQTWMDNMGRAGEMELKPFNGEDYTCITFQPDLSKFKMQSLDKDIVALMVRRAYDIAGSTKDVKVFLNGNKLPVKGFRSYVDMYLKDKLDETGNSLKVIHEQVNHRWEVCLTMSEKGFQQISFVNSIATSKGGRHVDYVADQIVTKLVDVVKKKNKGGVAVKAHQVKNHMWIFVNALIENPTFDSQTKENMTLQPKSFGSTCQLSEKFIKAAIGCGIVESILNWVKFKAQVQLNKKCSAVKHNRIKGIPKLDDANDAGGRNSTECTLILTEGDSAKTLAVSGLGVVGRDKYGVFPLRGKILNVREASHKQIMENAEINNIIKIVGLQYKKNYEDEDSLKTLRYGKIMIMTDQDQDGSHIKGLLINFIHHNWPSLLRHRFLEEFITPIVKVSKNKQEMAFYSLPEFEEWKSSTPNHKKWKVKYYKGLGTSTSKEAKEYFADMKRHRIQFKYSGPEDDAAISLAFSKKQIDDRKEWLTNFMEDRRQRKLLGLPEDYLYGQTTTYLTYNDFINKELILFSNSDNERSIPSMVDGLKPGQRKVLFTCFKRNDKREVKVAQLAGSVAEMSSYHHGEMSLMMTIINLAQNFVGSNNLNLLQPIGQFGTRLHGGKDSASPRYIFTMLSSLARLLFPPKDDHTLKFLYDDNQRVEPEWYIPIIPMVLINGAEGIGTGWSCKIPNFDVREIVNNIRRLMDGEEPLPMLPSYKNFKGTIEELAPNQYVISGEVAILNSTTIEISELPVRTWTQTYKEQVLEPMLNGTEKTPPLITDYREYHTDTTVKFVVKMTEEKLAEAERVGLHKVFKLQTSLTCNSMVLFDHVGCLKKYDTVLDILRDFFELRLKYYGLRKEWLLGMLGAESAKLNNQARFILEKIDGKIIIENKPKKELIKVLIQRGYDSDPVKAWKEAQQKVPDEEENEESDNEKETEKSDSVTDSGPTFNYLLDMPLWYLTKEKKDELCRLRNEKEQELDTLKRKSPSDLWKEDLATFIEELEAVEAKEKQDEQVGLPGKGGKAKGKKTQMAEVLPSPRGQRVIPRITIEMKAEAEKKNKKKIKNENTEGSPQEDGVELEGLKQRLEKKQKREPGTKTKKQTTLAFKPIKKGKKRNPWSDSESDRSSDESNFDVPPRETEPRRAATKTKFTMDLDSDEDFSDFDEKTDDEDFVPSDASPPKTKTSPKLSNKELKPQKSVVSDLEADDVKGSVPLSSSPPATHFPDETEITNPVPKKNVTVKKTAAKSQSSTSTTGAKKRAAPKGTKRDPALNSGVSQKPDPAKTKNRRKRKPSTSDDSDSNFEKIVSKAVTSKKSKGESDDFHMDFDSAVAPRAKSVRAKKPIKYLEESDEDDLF

| SMILES | GI50 ([1]; Homo sapiens, HCT-15, 72 h) | GI50 ([4]; Homo sapiens, NUGC-3, 72 h) | GI50 ([6]; Homo sapiens, ACHN, 72 h) | GI50 ([2]; Homo sapiens, NCI-H23, 72 h) | GI50 ([3]; Homo sapiens, MDA-MB-231, 72 h) | GI50 ([5]; Homo sapiens, PC-3, 72 h) | other results |
| --- | --- | --- | --- | --- | --- | --- | --- |
| Cc1ccc(-c2c3c(nc4cnc5ccccc5c24)-c2ccccc2OC3)cc1 [listing 1 of 3 here] | 4.23 µM | 3.85 µM | 2.4 µM |  |  |  | GI50 [2]: > 10 µM; GI50 [3]: 5.62 µM; GI50 [5]: 5.02 µM |
| Fc1ccc2c(c1)-c1nc3cnc4ccccc4c3cc1CO2 [listing 1 of 3 here] |  |  |  |  |  |  | inhibition [7]: 14.5% and 12.2%; inhibition [8]: 4.2%; Ratio [9]: 1.32 |
| Cc1c2c(nc3cnc4ccccc4c13)-c1cc(F)ccc1OC2 | > 10 µM | > 10 µM | > 10 µM | > 10 µM | > 10 µM | > 10 µM |  |
| Cc1ccc2c(c1)-c1nc3cnc4ccccc4c3cc1CO2 | > 10 µM | > 10 µM | > 10 µM | > 10 µM | > 10 µM | > 10 µM |  |
| Cc1c2c(nc3cnc4ccccc4c13)-c1c(ccc3ccccc13)OC2 | > 10 µM | > 10 µM | > 10 µM | > 10 µM | > 10 µM | > 10 µM |  |
| Cc1ccc(-c2c3c(nc4cnc5ccccc5c24)-c2ccccc2OC3)cc1 [listing 2 of 3 here] |  |  |  |  |  |  | inhibition [8]: 11.1%; inhibition [10]: 38.3%; Ratio [11]: 1.25 |
| Cc1ccc(-c2c3c(nc4cnc5ccccc5c24)-c2cc(Cl)ccc2OC3)cc1 | > 10 µM | > 10 µM | > 10 µM | > 10 µM | > 10 µM | > 10 µM |  |
| Clc1ccc2c(c1)-c1nc3cnc4ccccc4c3cc1CO2 [listing 1 of 3 here] |  |  |  |  |  |  | inhibition [7]: 0%; inhibition [12]: 1.7% and 12.3% |
| Cc1c2c(nc3cnc4ccccc4c13)-c1cc(Br)ccc1OC2 | > 10 µM | > 10 µM | > 10 µM | > 10 µM | > 10 µM | > 10 µM |  |
| c1ccc2c3c(ccc2c1)OCc1cc2c(cnc4ccccc42)nc1-3 | > 10 µM | > 10 µM | > 10 µM | > 10 µM | > 10 µM | > 10 µM |  |
| Cc1c2c(nc3cnc4ccccc4c13)-c1cc(Cl)cc(Cl)c1OC2 | > 10 µM | > 10 µM | > 10 µM | > 10 µM | > 10 µM | > 10 µM |  |
| Clc1ccc2c(c1)-c1nc3cnc4ccccc4c3cc1CO2 [listing 2 of 3 here] | 1.57 µM | 2.21 µM |  | 1.19 µM |  | 1.5 µM | GI50 [3]: 2.72 µM; GI50 [6]: 2.56 µM |
| COc1cccc2c1OCc1c-2nc2cnc3ccccc3c2c1C [listing 1 of 3 here] | 1.79 µM | 2.62 µM | 2.19 µM | 1.56 µM | 1.52 µM | 1.61 µM |  |
| Fc1ccc2c(c1)-c1nc3cnc4ccccc4c3cc1CO2 [listing 2 of 3 here] |  |  |  |  |  |  | GI50 [1]: 1.56 µM; GI50 [2]: 1.03 µM; GI50 [3]: 1.23 µM; GI50 [4]: 1.37 µM; GI50 [5]: 1.27 µM; GI50 [6]: 1 µM |
| Cc1ccc(-c2c3c(nc4cnc5ccccc5c24)-c2ccccc2OC3)cc1 [listing 3 of 3 here] |  |  |  |  |  |  | GI50 [1]: 2.71 µM; GI50 [2]: 2.06 µM; GI50 [3]: 1.79 µM; GI50 [4]: 2.7 µM; GI50 [5]: 1.53 µM; GI50 [6]: 2.28 µM |
| COc1ccc(Br)c2c1OCc1c-2nc2cnc3ccccc3c2c1C | > 10 µM | > 10 µM | > 10 µM | > 10 µM | > 10 µM | > 10 µM |  |
| CC(C)(C)c1cc2c(c(C(C)(C)C)c1)OCc1cc3c(cnc4ccccc43)nc1-2 | > 10 µM | > 10 µM | > 10 µM | > 10 µM | > 10 µM | > 10 µM |  |
| c1ccc2c(c1)OCc1cc3c(cnc4ccccc43)nc1-2 | > 10 µM | > 10 µM | > 10 µM | > 10 µM | > 10 µM | > 10 µM |  |
| Fc1ccc2c(c1)-c1nc3cnc4ccccc4c3cc1CO2 [listing 3 of 3 here] | 2.19 µM | 1.85 µM |  | 1.87 µM | 2.2 µM |  | GI50 [5]: 2.79 µM; GI50 [6]: 3.21 µM |
| Cc1c2c(nc3cnc4ccccc4c13)-c1cc(C(C)(C)C)cc(C(C)(C)C)c1OC2 | > 10 µM | > 10 µM | > 10 µM | > 10 µM | > 10 µM | > 10 µM |  |
| COc1cccc2c1OCc1c-2nc2cnc3ccccc3c2c1C [listing 2 of 3 here] |  |  |  |  |  |  | inhibition [7]: 0% and 23.5%; inhibition [12]: 14.4% and 10.2% |
| Clc1ccc2c(c1)-c1nc3cnc4ccccc4c3cc1CO2 [listing 3 of 3 here] |  |  |  |  |  |  | GI50 [1]: 1.09 µM; GI50 [2]: 0.9 µM; GI50 [3]: 1.05 µM; GI50 [4]: 1.16 µM; GI50 [5]: 1.67 µM; GI50 [6]: 1.08 µM |
| Cc1c2c(nc3cnc4ccccc4c13)-c1cc(Cl)ccc1OC2 | > 10 µM | > 10 µM | > 10 µM | > 10 µM | > 10 µM | > 10 µM |  |
| COc1cccc2c1OCc1c-2nc2cnc3ccccc3c2c1C [listing 3 of 3 here] |  |  |  |  |  |  | GI50 [1]: 1.29 µM; GI50 [2]: 2.39 µM; GI50 [3]: 1.67 µM; GI50 [4]: 1.56 µM; GI50 [5]: 2.06 µM; GI50 [6]: 2.01 µM |
| Brc1ccc2c(c1)-c1nc3cnc4ccccc4c3cc1CO2 | > 10 µM | > 10 µM | > 10 µM | > 10 µM | > 10 µM | > 10 µM |  |
| COc1cccc2c1C(=O)c1c(O)c3c(c(O)c1C2=O)C[C@@](O)(C(=O)CO)C[C@@H]3O[C@H]1C[C@H](N)[C@H](O)[C@H](C)O1 [DOXORUBICIN] | 0.077 µM | 0.086 µM | 0.08 µM | 0.09 µM | 0.068 µM | 0.076 µM |  |
| Cc1ccc2c(c1)-c1nc3cnc4ccccc4c3c(C)c1CO2 | > 10 µM | > 10 µM | > 10 µM | > 10 µM | > 10 µM | > 10 µM |  |
